Laboratory results taken from ChEMBL document CHEMBL6134775, “Breaking boundaries in diabetic nephropathy treatment: design and synthesis of novel steroidal SGLT2 inhibitors” (RSC Med Chem, 2025).
Each block holds one compound with its values, some of them ahead of it. Calls of active or inactive are those of the source. No cut-off for these calls is given here.

Tests used:
NRK-52E [1] = test: Cytotoxicity against rat NRK-52E cells assessed as reduction in cell viability at 1 to 50 uM pretreated with 33 mM glucose for 6 hrs followed by compound addition and measured after 24 hrs by Alamar blue dye based microplate reader analysis; assay type: toxicity; conditions: dose 1-50 µM
Procedure, shortened: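 Alamar blue assay in NRK-52E cells grown in high-glucose DMEM with 10% FBS at 37 °C, 5% CO2. At 80-90% confluency, cells got 33 mM glucose for 6 h, then compound at 1-50 μM (vehicle 0.1% DMSO + 1XPBS) for 24 h. Dye incubation 4 h; OD read at 570 and 600 nm. Viability expressed as the absorbance ratio to the vehicle control.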

NRK-52E [2] = test: Inhibition of ROS generation in rat NRK-52E cells assessed as reduction in intracellular ROS generation at 0.25 to 10 uM preincubated with glucose for 6 hrs followed by compound addition and measured after 24 hrs by DCFDA staining based spectrofluorometric analysis; assay type: functional, cell-based; conditions: dose 0.25-10 µM
Procedure, shortened: (§1)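 NRK-52E cells in 24-well plates got 33 mM glucose for 6 h, then compound at 100 nM-10 μM (vehicle 0.1% DMSO + 1XPBS) for 24 h. Cells were loaded with 10 μM H2DCFDA for 30 min at 37 °C in the dark, lysed with 1% Triton X-100 and DMSO. Fluorescence was read at 480/530 nm in triplicate; the glucose-only signal was set as 100%.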

[3] = target: T1, Sodium/glucose cotransporter 2 (Rattus norvegicus) (UniProt P53792); test: Inhibition of SGLT2-mediated glucose uptake in rat NRK-52E cells assessed as reduction in glucose uptake by measuring fold change at 500 nM preincubated with 33 mM glucose for 6 hrs followed by compound addition and measured after 24 hrs by fluorescence based microplate reader analysis; assay type: cell-based
T1 sequence (whole entry): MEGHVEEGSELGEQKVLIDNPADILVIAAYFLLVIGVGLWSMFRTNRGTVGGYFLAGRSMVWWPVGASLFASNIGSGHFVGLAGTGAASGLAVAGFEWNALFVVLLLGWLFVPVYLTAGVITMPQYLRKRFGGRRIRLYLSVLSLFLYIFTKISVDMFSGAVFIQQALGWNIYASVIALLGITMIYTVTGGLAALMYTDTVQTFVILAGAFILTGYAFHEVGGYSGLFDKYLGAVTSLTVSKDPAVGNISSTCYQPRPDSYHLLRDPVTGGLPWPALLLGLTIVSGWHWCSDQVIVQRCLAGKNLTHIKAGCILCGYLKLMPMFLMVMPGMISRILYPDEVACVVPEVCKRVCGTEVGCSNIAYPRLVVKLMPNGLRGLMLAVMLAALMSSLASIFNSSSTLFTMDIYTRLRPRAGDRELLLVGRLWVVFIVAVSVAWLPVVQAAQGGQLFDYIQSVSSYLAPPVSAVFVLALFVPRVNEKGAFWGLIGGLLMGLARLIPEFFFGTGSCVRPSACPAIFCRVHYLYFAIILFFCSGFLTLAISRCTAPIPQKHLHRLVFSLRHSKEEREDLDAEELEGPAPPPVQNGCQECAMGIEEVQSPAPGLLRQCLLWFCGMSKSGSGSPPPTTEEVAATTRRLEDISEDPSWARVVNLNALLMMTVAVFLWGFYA
Procedure, shortened: (§2)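 6-NBDG uptake in NRK-52E cells seeded at 1×10^4/well, exposed to 33 mM glucose for 6 h, then to compound (1, 5, 10 μM; dose series 100 nM-10 μM; vehicle 0.1% DMSO + 1XPBS) for 24 h. Cells were rinsed in Na+-free buffer and given 20 μM 6-NBDG in Na+ or Na+-free HEPES buffer (pH 7.4) for 20 min at 37 °C. After lysis in 1% Triton X (pH 10) plus DMSO, fluorescence was read at 470/540 nm. Results are fold change vs control; n = 3.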

NRK-52E [4] = test: Effect of SGLT1 protein expression in glucose-induced rat NRK-52E cells at 1 to 5 uM by Western blotting analysis; assay type: functional, cell-based; conditions: dose 1-5 µM
NRK-52E [5] = test: Inhibition of fibronectin expression in glucose induced rat NRK-52E cells at 0.005 to 5 uM by Western blotting analysis; assay type: functional, cell-based; conditions: dose 0.005-5 µM
NRK-52E [6] = test: Inhibition of collagen-IV expression in glucose induced rat NRK-52E cells at 0.005 to 5 uM by Western blotting analysis; assay type: functional, cell-based; conditions: dose 0.005-5 µM
NRK-52E [7] = test: Downregulation of NOX-4 expression in glucose induced rat NRK-52E cells at 1 to 5 uM by Western blotting analysis; assay type: functional, cell-based; conditions: dose 1-5 µM
Mitochondrial membrane = test: Restoration of mitochondrial membrane depolarization in glucose induced rat NRK-52E cells assessed as increase in green fluorescence intensity at […] pretreated with glucose for 6 hrs followed by compound addition and measured after 24 hrs by rhodamine-123 staining based cytofluorimetric analysis; assay type: cell membranes
Procedure, shortened: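 NRK-52E cells (2×10^5/well) received 33 mM glucose for 6 h, then compound at 500 nM, 1 or 5 μM for 24 h. They were stained with 200 ng/mL rhodamine 123 for 30 min at 37 °C, washed, and analysed by flow cytometry.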

[8] = target: T1, Sodium/glucose cotransporter 2 (Rattus norvegicus); test: Inhibition of SGLT2-mediated glucose uptake in rat NRK-52E cells assessed as reduction in glucose uptake at 1 to 10 uM preincubated with 33 mM glucose for 6 hrs followed by compound addition and measured after 24 hrs by fluorescence based microplate reader analysis; assay type: cell-based; conditions: dose 1-10 µM; procedure, shortened: as §2
NRK-52E [9] = test: Induction of AMPK phosphorylation in glucose induced rat NRK-52E cells at 1 to 5 uM by Western blotting analysis; assay type: cell-based; conditions: filed as activator, dose 1-5 µM
[10] = target: T1, Sodium/glucose cotransporter 2 (Rattus norvegicus); test: Inhibition of SGLT2-mediated glucose uptake in rat NRK-52E cells assessed as fold decrease in reduction of glucose uptake at 1 uM preincubated with 33 mM glucose for 6 hrs followed by compound addition and measured after 24 hrs by fluorescence based microplate reader analysis relative to glucose alone; assay type: cell-based; procedure, shortened: as §2
[11] = target: T2, Sodium/glucose cotransporter 2 (Rattus norvegicus, UniProt P53792); test: Inhibition of SGLT2-mediated glucose uptake in rat NRK-52E cells assessed as reduction in glucose uptake preincubated with 33 mM glucose for 6 hrs followed by compound addition and measured after 24 hrs by fluorescence based microplate reader analysis; assay type: cell-based; procedure, shortened: as §2
T2 sequence (P53792 whole entry): T1 sequence (whole entry)

NRK-52E [12] = test: Inhibition of ROS generation in rat NRK-52E cells assessed as reduction in intracellular ROS generation at […] preincubated with glucose for 6 hrs followed by compound addition and measured after 24 hrs by DCFDA staining based spectrofluorometric analysis relative to glucose alone; assay type: functional, cell-based; procedure, shortened: as §1
NRK-52E [13] = test: Downregulation of TGF-beta1 expression in glucose induced rat NRK-52E cells at 0.005 to 5 uM by Western blotting analysis; assay type: functional, cell-based; conditions: dose 0.005-5 µM
NRK-52E [14] = test: Inhibition of NF-kappaB activation in glucose induced rat NRK-52E cells at 0.005 to 5 uM by Western blotting analysis; assay type: cell-based; conditions: dose 0.005-5 µM
NRK-52E [15] = test: Downregulation of IL-6 expression in glucose induced rat NRK-52E cells at 0.005 to 5 uM by Western blotting analysis; assay type: functional, cell-based; conditions: dose 0.005-5 µM
NRK-52E [16] = test: Downregulation of SGLT2 protein expression in glucose-induced rat NRK-52E cells at 1 to 5 uM by Western blotting analysis; assay type: functional, cell-based; conditions: dose 1-5 µM
Procedure, shortened: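 NRK-52E cells got 33 mM glucose for 6 h, then compound for 24 h, and were lysed in RIPA with protease/phosphatase inhibitors; protein was measured by BCA. Samples of about 20-30 μg were run on 10% SDS-PAGE and transferred to nitrocellulose. Blots were blocked in 1% BSA, probed with anti-SGLT2 (1:1000) overnight at 4 °C, then HRP anti-rabbit (1:1000) for 2 h, and detected by ECL with densitometry. β-actin served as loading control; three repeats.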

SMILES: CC(=O)O[C@H]1CC[C@@]2(C)C(=CC[C@@H]3[C@@H]2CC[C@]2(C)c4c(cnc5nc6ccc(Cl)cc6n45)C[C@@H]32)C1
- Activity (NRK-52E [1]): Non-toxic

- fold change (FC) [3]: 1.4
- Activity (Mitochondrial membrane): Active
- inhibition [8]: Active
- fold change (FC) [10]: 2
- IC50 [11]: 2.91 nM
SMILES: C[C@]12CC[C@H](O)CC1=CC[C@@H]1[C@@H]2CC[C@]2(C)c3c(cnc4nc5ccccc5n34)C[C@@H]12
- inhibition (NRK-52E [2]): Active; Significant Decrease Observed
- Activity (NRK-52E [4]): inactive
- inhibition (NRK-52E [5]): Active
- inhibition (NRK-52E [6]): Active
- Activity (NRK-52E [7]): Active
- Activity (NRK-52E [9]): Active
- Activity (NRK-52E [1]): Non-toxic
- inhibition (NRK-52E [12]): Active
- Activity (NRK-52E [13]): Active
- inhibition (NRK-52E [14]): Active
- Activity (NRK-52E [15]): Active
- Activity (NRK-52E [16]): Active

SMILES: C[C@]12CC[C@H](O)CC1=CC[C@@H]1[C@@H]2CC[C@]2(C)c3c(cnc4cc(-c5ccccc5)nn34)C[C@@H]12
- Activity (NRK-52E [1]): Non-toxic

SMILES: CC(=O)O[C@H]1CC[C@@]2(C)C(=CC[C@@H]3[C@@H]2CC[C@]2(C)c4c(cnc5cc(-c6ccc(Cl)cc6)nn45)C[C@@H]32)C1
- Activity (NRK-52E [1]): Non-toxic

SMILES: CC(=O)O[C@H]1CC[C@@]2(C)C(=CC[C@@H]3[C@@H]2CC[C@]2(C)c4c(cnc5nc6cc(Cl)ccc6n45)C[C@@H]32)C1
- Activity (NRK-52E [1]): Non-toxic

SMILES: CC(=O)O[C@H]1CC[C@@]2(C)C(=CC[C@@H]3[C@@H]2CC[C@]2(C)c4c(cnc5c(C#N)cnn45)C[C@@H]32)C1
- Activity (NRK-52E [1]): Non-toxic

SMILES: C[C@]12CC[C@H](O)CC1=CC[C@@H]1[C@@H]2CC[C@]2(C)c3c(cnc4nc5cc(Cl)ccc5n34)C[C@@H]12
- Activity (NRK-52E [1]): Non-toxic

SMILES: CC(=O)O[C@H]1CC[C@@]2(C)C(=CC[C@@H]3[C@@H]2CC[C@]2(C)c4c(cnc5cc(-c6ccccc6)nn45)C[C@@H]32)C1
- Activity (NRK-52E [1]): Non-toxic

SMILES: C[C@]12CC[C@H](O)CC1=CC[C@@H]1[C@@H]2CC[C@]2(C)c3c(cnc4cc(-c5ccc(Cl)cc5)nn34)C[C@@H]12
- Activity (NRK-52E [1]): Non-toxic

SMILES: CC(=O)O[C@H]1CC[C@@]2(C)C(=CC[C@@H]3[C@@H]2CC[C@]2(C)c4c(cnc5nc6ccccc6n45)C[C@@H]32)C1
- Activity (NRK-52E [1]): Non-toxic

- inhibition [8]: inactive
SMILES: COc1cccc2nn3c4c(cnc3c12)C[C@H]1[C@@H]2CC=C3C[C@@H](O)CC[C@]3(C)[C@H]2CC[C@]41C
- Activity (NRK-52E [1]): Non-toxic

SMILES: C[C@]12CC[C@H](O)CC1=CC[C@@H]1[C@@H]2CC[C@]2(C)c3c(cnc4cc(-c5ccc(Br)cc5)nn34)C[C@@H]12
- Activity (NRK-52E [1]): Non-toxic

- inhibition [8]: inactive
SMILES: COc1cccc2nn3c4c(cnc3c12)C[C@H]1[C@@H]2CC=C3C[C@@H](OC(C)=O)CC[C@]3(C)[C@H]2CC[C@]41C
- Activity (NRK-52E [1]): Non-toxic

SMILES: C[C@]12CC[C@H](O)CC1=CC[C@@H]1[C@@H]2CC[C@]2(C)c3c(cnc4nc5c(Cl)cccc5n34)C[C@@H]12
- Activity (NRK-52E [1]): Non-toxic

SMILES: CC(=O)O[C@H]1CC[C@@]2(C)C(=CC[C@@H]3[C@@H]2CC[C@]2(C)c4c(cnc5nc6c(Cl)cccc6n45)C[C@@H]32)C1
- Activity (NRK-52E [1]): Non-toxic

SMILES: CC(=O)O[C@H]1CC[C@@]2(C)C(=CC[C@@H]3[C@@H]2CC[C@]2(C)c4c(cnc5cc(-c6ccc(Br)cc6)nn45)C[C@@H]32)C1
- Activity (NRK-52E [1]): Non-toxic

- IC50 [11]: 2.35 nM
SMILES: Cc1ccc([C@@H]2O[C@H](CO)[C@@H](O)[C@H](O)[C@H]2O)cc1Cc1ccc(-c2ccc(F)cc2)s1 [CANAGLIFLOZIN ANHYDROUS]
